Measured values as given in ChEMBL document CHEMBL1137294, “Adenosine mimetics as inhibitors of NAD+-dependent histone deacetylases, from kinase to sirtuin inhibition” (J Med Chem, 2006).
pIC50: −log10 of the molar value. Activity calls are given as the source filed them. The calls are words filed in the database; no cut-off is given here.

Experiments:
[1] = molecular target: T1, NAD-dependent protein deacetylase sirtuin-2 (Homo sapiens, UniProt Q8IXJ6); assay: Inhibition of human recombinant SIRT2
T1 sequence (Q8IXJ6 whole entry): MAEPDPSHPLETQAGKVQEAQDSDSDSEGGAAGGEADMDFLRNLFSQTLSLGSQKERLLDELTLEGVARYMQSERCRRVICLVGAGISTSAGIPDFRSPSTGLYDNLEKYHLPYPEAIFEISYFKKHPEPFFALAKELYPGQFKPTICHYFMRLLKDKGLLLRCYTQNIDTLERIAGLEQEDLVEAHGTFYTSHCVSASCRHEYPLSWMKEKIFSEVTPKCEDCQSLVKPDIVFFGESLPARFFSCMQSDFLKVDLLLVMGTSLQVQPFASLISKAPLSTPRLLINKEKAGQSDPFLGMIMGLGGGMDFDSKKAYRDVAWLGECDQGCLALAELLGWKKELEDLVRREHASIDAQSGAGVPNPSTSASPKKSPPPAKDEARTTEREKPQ
In short: (§1)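 Homogeneous fluorescent deacetylase assay with recombinant SIRT1 or SIRT2 (SIRT2 full-length, N-terminal His6, expressed in E. coli BL21). Inhibition taken from remaining substrate versus no-inhibitor control. Run at least in duplicate, inhibitors added from DMSO stocks.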

[2] = molecular target: T2, NAD-dependent protein deacetylase sirtuin-1 (Homo sapiens, UniProt Q96EB6); assay: Inhibition of human SIRT1 by fluorescent deacetylase assay
T2 sequence (Q96EB6 whole entry): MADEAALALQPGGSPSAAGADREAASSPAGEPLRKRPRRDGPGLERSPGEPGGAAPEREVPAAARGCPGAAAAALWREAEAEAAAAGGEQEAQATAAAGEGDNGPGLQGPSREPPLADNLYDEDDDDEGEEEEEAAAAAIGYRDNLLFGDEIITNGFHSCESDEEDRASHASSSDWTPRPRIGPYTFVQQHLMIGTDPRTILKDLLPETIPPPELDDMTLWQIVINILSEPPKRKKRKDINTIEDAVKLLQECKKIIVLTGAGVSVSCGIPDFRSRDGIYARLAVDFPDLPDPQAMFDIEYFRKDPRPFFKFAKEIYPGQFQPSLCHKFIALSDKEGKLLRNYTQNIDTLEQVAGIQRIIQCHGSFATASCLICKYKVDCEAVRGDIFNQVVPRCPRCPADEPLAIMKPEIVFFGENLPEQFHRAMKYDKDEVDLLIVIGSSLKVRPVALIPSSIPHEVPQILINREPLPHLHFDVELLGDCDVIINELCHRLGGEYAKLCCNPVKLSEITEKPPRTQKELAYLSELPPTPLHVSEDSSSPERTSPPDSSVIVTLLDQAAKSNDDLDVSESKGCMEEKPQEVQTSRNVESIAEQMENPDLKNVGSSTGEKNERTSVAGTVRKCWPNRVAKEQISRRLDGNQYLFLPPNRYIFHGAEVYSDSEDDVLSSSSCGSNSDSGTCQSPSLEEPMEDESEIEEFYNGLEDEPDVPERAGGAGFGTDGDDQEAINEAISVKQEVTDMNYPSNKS
In short: (§2)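 Homogeneous fluorescent deacetylase assay with recombinant SIRT1 or SIRT2 (SIRT2 full-length, N-terminal His6, expressed in E. coli BL21). Reaction held ZMAL substrate 10.5 µM and NAD+ 500 µM, run 4 h at 37 °C. Deacetylated product developed by tryptic digest; fluorescence read at ex 390/em 460 nm. Inhibition taken from remaining substrate versus no-inhibitor control. Run at least in duplicate, inhibitors added from DMSO stocks.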

[3] = molecular target: T2, NAD-dependent protein deacetylase sirtuin-1; assay: Inhibition of human SIRT1; in short: as §1
[4] = molecular target: T1, NAD-dependent protein deacetylase sirtuin-2; assay: Inhibition of human recombinant SIRT2 by fluorescent deacetylase assay; in short: as §1
[5] = molecular target: T1, NAD-dependent protein deacetylase sirtuin-2; assay: Inhibition of human recombinant SIRT2 by radioactive deacetylase assay
In short: (§3)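 Radioactive deacetylase assay with recombinant SIRT1 or SIRT2. Substrate was [3H]-acetylated histone H4 N-terminal peptide (residues 1-25). Released [3H]acetic acid quantified by scintillation counting.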

[6] = molecular target: T2, NAD-dependent protein deacetylase sirtuin-1; assay: Inhibition of human SIRT1 by radioactive deacetylase assay; in short: as §3
[7] = molecular target: T3, NAD-dependent protein deacetylase sirtuin-1 (Homo sapiens) (UniProt Q96EB6); assay: Inhibition of human SIRT1 at 50 uM; in short: as §2
T3 sequence (whole entry): T2 sequence (Q96EB6 whole entry)

[8] = molecular target: T4, NAD-dependent protein deacetylase sirtuin-2 (Homo sapiens) (UniProt Q8IXJ6); assay: Inhibition of human recombinant SIRT2 at 50 uM
T4 sequence (whole entry): T1 sequence (Q8IXJ6 whole entry)
In short: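 N-terminally His6-tagged full-length human SIRT2, expressed in E. coli BL21. Homogeneous fluorescent deacetylase assay with ZMAL substrate (10.5 µM) and NAD+ (500 µM), 4 h at 37 °C. Inhibitor was added from DMSO stock. After stopping, a tryptic digest developed the fluorophore (ex 390/em 460 nm). Inhibition was taken from remaining substrate versus an uninhibited control, run at least in duplicate.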

[9] = molecular target: T4, NAD-dependent protein deacetylase sirtuin-2 (Homo sapiens); assay: Inhibition of human recombinant SIRT2 at 12.5 uM; in short: as §1
[10] = molecular target: T4, NAD-dependent protein deacetylase sirtuin-2 (Homo sapiens); assay: Inhibition of SIRT2 in A549 cells assessed as ability to induce hyperacetylation of tubulin by Western blot analysis; type: cell-based
In short: (§4)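 A549 human lung carcinoma cells grown in DMEM with 10% FBS, penicillin-streptomycin and 2 mM L-glutamine. Plated 1 day before treatment, then exposed to compound for 6 h. Cells washed with PBS and lysed in buffer containing 400 nM TSA. Lysates run on 10% SDS-PAGE and western blotted for acetylated alpha-tubulin against total alpha-tubulin.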

[11] = molecular target: T4, NAD-dependent protein deacetylase sirtuin-2 (Homo sapiens); assay: Inhibition of SIRT2 in A549 cells assessed as ability to induce hyperacetylation of tubulin by Western blot analysis at 0.1 uM; type: cell-based; in short: as §4

For `CN1C(=O)C(c2c[nH]c3ccccc23)=C(c2c[nH]c3ccccc23)C1=O`, the pIC50 [1] was 4.48, the pIC50 [2] was < 4.30 and the pIC50 [3] was < 4.30. The pIC50 [4] was 4.48, the pIC50 [5] was 4.62 and the pIC50 [6] was 4.80.

In the case of `O=C1NC(=O)C2=C1c1cn(c3ccccc13)CCOC(C(O)CO)CCn1cc2c2c(F)cccc21` (stereo unspecified), the pIC50 [1] was < 4.30 and the Activity [7] was “inactive”.

In the case of `O=C1C(c2c[nH]c3ccccc23)=C(c2c[nH]c3ccccc23)C(=O)N1Cc1ccccc1`, the pIC50 [1] was 4.40.

`CN[C@@H]1C[C@H]2O[C@@](C)([C@@H]1OC)n1c3ccccc3c3c4c(c5c6ccccc6n2c5c31)C(=O)NC4` was tested, and the Activity [8] was “inactive”.

Compound `O=C1NC(=O)C(c2cn(CCOC(CCO)C3COC4(CCCCC4)O3)c3ccccc23)=C1c1c[nH]c2ccccc12` (stereo unspecified) has a pIC50 [1] of 5.55 and an inhibition [7] of 77.5%.

For `CC(=O)c1c(O)c(C)c(O)c(Cc2c(O)c3c(c(C(=O)/C=C/c4ccccc4)c2O)OC(C)(C)C=C3)c1O`, the inhibition [9] was > 60%.

`CN(C)CCCn1cc(C2=C(c3c[nH]c4ccccc34)C(=O)NC2=O)c2ccccc21` [GF-109203] was tested, and the pIC50 [1] was 5.14, the pIC50 [2] was < 4.30 and the inhibition [9] was > 60%. The pIC50 [3] was < 4.30, the pIC50 [4] was 5.14 and the pIC50 [5] was 4.93. For the same compound, the pIC50 [6] was 4.64.

With `O=C1Nc2ccc(I)cc2C1=Cc1cc(Br)c(O)c(Br)c1` the inhibition [9] was > 60%.

`O=C1NC(=O)C(c2c[nH]c3ccccc23)=C1c1c[nH]c2ccccc12` [RO-316233] was tested, and the pIC50 [1] was 5.33 and the inhibition [7] was 52.7%.

For `O=C1Cc2c([nH]c3ccccc23)-c2ccccc2N1` [PAULLONE], the pIC50 [2] was 4.30, the Activity [10] was “Active” and the inhibition [7] was 49.4%. For the same compound, the pIC50 [6] was 5.10.

`ONC1=Nc2ccccc2-c2[nH]c3ccc(Br)cc3c2C1` was tested, and the inhibition [8] was 43.1%.

`NC(=O)c1cccnc1` was tested, and the inhibition [7] was 10.6%.

With `COC(=O)/C=C/c1cc(O)ccc1O` the inhibition [9] was > 60%.

`Oc1cc(O)cc(/C=C/c2ccc(O)c(O)c2)c1` was tested, and the inhibition [9] was > 60%.

With `CC(/C=C/C(=O)NO)=C\[C@@H](C)C(=O)c1ccc(N(C)C)cc1` the Activity [11] was “Active”.

With `CN1C(=O)C(c2cn(CCCCCCCO)c3ccccc23)=C(c2cn(CCCCCCCO)c3ccccc23)C1=O` the pIC50 [1] was < 4.00.

Compound `CN1C(=O)C(c2cn(Cc3ccccc3)c3ccccc23)=C(c2cn(Cc3ccccc3)c3ccccc23)C1=O` has a pIC50 [1] of 4.11.

`C=CC(=O)c1ccc2ccccc2c1` was tested, and the inhibition [9] was > 60%.

With `O=C1NC(=O)C(c2c[nH]c3cccc(F)c23)=C1c1cn(CCOC(CCO)C(O)CO)c2ccccc12` (stereo unspecified) the pIC50 [1] was 5.02 and the inhibition [7] was 29.9%.

In the case of `Cn1c2ccccc2c2c3c(c4c5ccccc5n(CCC#N)c4c21)CNC3=O` [GO-6976], the pIC50 [1] was < 4.00.

For `O=C1NC(=O)C2=C1c1cn(c3ccccc13)CC[C@@H](C1COC3(CCCCC3)O1)OCCn1cc2c2c(F)cccc21` (stereo partly specified), the pIC50 [1] was 4.68 and the inhibition [7] was 55.7%.

Work on `O=C1NC(=O)C(c2c[nH]c3cccc(F)c23)=C1c1cn(CCOC(CCO)C2COC3(CCCCC3)O2)c2ccccc12` (stereo unspecified) yielded a pIC50 [1] of 5.60 and an inhibition [7] of 71.9%.

For `O=C1Cc2c([nH]c3ccc(Br)cc23)-c2ccccc2N1` [KENPAULLONE], the pIC50 [1] was < 4.00.

In the case of `CN(C)C[C@H]1OCCn2cc(c3ccccc32)C2=C(C(=O)NC2=O)c2cn(c3cccc(F)c23)C[C@H]1F`, the pIC50 [1] was < 4.30 and the Activity [7] was “inactive”.

`O=C(O)c1cc(NCc2cc(O)ccc2O)ccc1O` was tested, and the inhibition [9] was > 60%.

With `O=Nc1c(-c2c(O)[nH]c3ccccc23)[nH]c2ccccc12` the inhibition [9] was > 60%.

`CCCCCCCn1cc(C2=C(c3cn(CCCCCCC)c4ccccc34)C(=O)N(C)C2=O)c2ccccc21` was tested, and the pIC50 [1] was < 4.00.

With `COCc1cc(-c2c(COC)cc(O)c(O)c2O)c(O)c(O)c1O` the inhibition [9] was > 60%.

Compound `CN1CCCC1CCn1cc(C2=C(c3c[nH]c4ccccc34)C(=O)NC2=O)c2ccccc21` (stereo unspecified) has a pIC50 [1] of 5.08 and an inhibition [7] of 58.2%.
